Tests used:
[1] = target: Pancreatic elastase (Sus scrofa) (UniProt P08419+P00772); test: Inhibition of porcine pancreatic elastase at 25 uM assessed as Kinact/Ki ratio incubated for 15 mins by spectrofluorometry; type: protein assay
[2] = Half life in 80% human plasma at […] incubated at 37 degC by HPLC; type: ADME, cell-free
Summary of the method: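 DMSO stock (50 mM) added to freshly isolated pooled healthy-donor human plasma diluted to 80% with PBS pH 7.4, final 3 mg/mL or 0.1 mg/mL; incubated 37 °C; compound remaining monitored by HPLC over time to give half-life.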

[3] = Inhibition of chymotrypsin at 25 uM assessed as Kinact/Ki ratio incubated for 15 mins by spectrofluorometry
[4] = Solubility in pH 7.4 PBS buffer at […] incubated at 37 degC by HPLC; type: physicochemical
[5] = Solubility in 80% human plasma at […] incubated at 37 degC by HPLC; type: ADME, cell-free
[6] = Inhibition of trypsin at 25 uM assessed as Kinact/Ki ratio incubated for 15 mins by spectrofluorometry
[7] = Half life in pH 7.4 PBS buffer at […] incubated at 37 degC by HPLC; type: physicochemical
[8] = target: T1, Neutrophil elastase (Homo sapiens) (UniProt P08246); test: Inhibition of human leukocyte elastase at 25 uM assessed as Kinact/Ki ratio incubated for 15 mins by spectrofluorometry
T1 sequence (whole entry): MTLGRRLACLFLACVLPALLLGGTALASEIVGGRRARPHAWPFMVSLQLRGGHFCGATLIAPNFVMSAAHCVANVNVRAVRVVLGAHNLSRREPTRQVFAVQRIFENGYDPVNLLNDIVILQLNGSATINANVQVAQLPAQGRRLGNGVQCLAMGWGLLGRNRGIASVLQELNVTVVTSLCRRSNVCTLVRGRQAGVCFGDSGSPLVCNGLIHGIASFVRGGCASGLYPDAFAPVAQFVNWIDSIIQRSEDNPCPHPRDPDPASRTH

Homo sapiens = species: Homo sapiens; test: Selectivity ratio of Kinact/Ki ratio for chymotrypsin to Kinact/Ki ratio for human leukocyte elastase
[9] = Selectivity ratio of Kinact/Ki ratio for porcine pancreatic elastase to Kinact/Ki ratio for human leukocyte elastase

Row | Compound | Ratio [1] | half-life [2] | Ratio [3] | solubility [4] | solubility [5] | Ratio [6] | half-life [7] | Ratio [8] | Ratio (Homo sapiens) | inhibition [6] | inhibition [3] | Ratio [9]
1 | COc1ccc(C(=O)N[C@H](C(=O)N2CCC[C@H]2C(=O)NC(C(C)C)P(=O)(Oc2ccc(SC)cc2)Oc2ccc(SC)cc2)C(C)C)cc1 (mixture of isomers) | 4700 M⁻¹ s⁻¹ | 3.8 h | < 50 M⁻¹ s⁻¹ | 0.17 mM | 0.17 mM | < 50 M⁻¹ s⁻¹ | 26 h | 304000 M⁻¹ s⁻¹ |  |  |  | 
2 | CSc1ccc(OP(=O)(Oc2ccc(SC)cc2)C(NC(=O)[C@@H]2CCCN2C(=O)[C@@H](NC(=O)Cn2ccc(=O)n(CC(=O)O)c2=O)C(C)C)C(C)C)cc1 (mixture of isomers) | 140000 M⁻¹ s⁻¹ | 4.55 h | 28300 M⁻¹ s⁻¹ | 6.22 mM | 6.22 mM | 130 M⁻¹ s⁻¹ | 100 h | 460000 M⁻¹ s⁻¹ |  |  |  | 
3 | CCCC(NC(=O)[C@@H]1CCCN1C(=O)[C@@H](NC(=O)OC(C)(C)C)C(C)C)P(=O)(Oc1ccc(SC)cc1)Oc1ccc(SC)cc1 (mixture of isomers) | 54800 M⁻¹ s⁻¹ |  | 2800 M⁻¹ s⁻¹ |  |  | 420 M⁻¹ s⁻¹ |  | 56200 M⁻¹ s⁻¹ | 20 |  |  | 
4 | CSc1ccc(OP(=O)(Oc2ccc(SC)cc2)C(NC(=O)[C@@H]2CCCN2C(=O)[C@H](CC(C)C)NC(=O)OC(C)(C)C)C(C)C)cc1 (mixture of isomers) | 7000 M⁻¹ s⁻¹ |  | 150 M⁻¹ s⁻¹ |  |  | < 50 M⁻¹ s⁻¹ |  | 128000 M⁻¹ s⁻¹ |  |  |  | 
5 | CCc1ccc(OP(=O)(Oc2ccc(CC)cc2)C(C)NC(=O)[C@@H]2CCCN2C(=O)[C@@H](NC(=O)OC(C)(C)C)C(C)C)cc1 (mixture of isomers) | 1100 M⁻¹ s⁻¹ |  | < 50 M⁻¹ s⁻¹ |  |  |  |  | 870 M⁻¹ s⁻¹ |  | < 5% |  | 
6 | CSc1ccc(OP(=O)(Oc2ccc(SC)cc2)[C@H](NC(=O)[C@@H]2CCCN2C(=O)[C@@H](NC(=O)COc2ccc(OCC(=O)O)cc2)C(C)C)C(C)C)cc1 | 85 M⁻¹ s⁻¹ |  | < 50 M⁻¹ s⁻¹ |  |  | < 50 M⁻¹ s⁻¹ |  | 1550 M⁻¹ s⁻¹ |  |  |  | 
7 | CCCC(NC(=O)[C@@H]1CCCN1C(=O)[C@@H](NC(=O)OC(C)(C)C)C(C)C)P(=O)(Oc1ccc(C(C)(C)C)cc1)Oc1ccc(C(C)(C)C)cc1 (mixture of isomers) | < 50 M⁻¹ s⁻¹ |  |  |  |  |  |  | < 50 M⁻¹ s⁻¹ |  | < 5% | < 5% | 
8 | CCc1ccc(OP(=O)(Oc2ccc(CC)cc2)C(NC(=O)[C@@H]2CCCN2C(=O)[C@@H](NC(=O)OC(C)(C)C)C(C)C)C(C)C)cc1 (mixture of isomers) | 6000 M⁻¹ s⁻¹ |  |  |  |  |  |  | 6800 M⁻¹ s⁻¹ |  | < 5% | < 5% | 
9 | CC(C)C(NC(=O)[C@@H]1CCCN1C(=O)[C@@H](NC(=O)OC(C)(C)C)C(C)C)P(=O)(Oc1ccc(C(C)(C)C)cc1)Oc1ccc(C(C)(C)C)cc1 (mixture of isomers) | 700 M⁻¹ s⁻¹ |  |  |  |  |  |  | 3450 M⁻¹ s⁻¹ |  | < 5% | < 5% | 
10 | CC(C)c1ccc(OP(=O)(Oc2ccc(C(C)C)cc2)C(NC(=O)[C@@H]2CCCN2C(=O)[C@@H](NC(=O)OC(C)(C)C)C(C)C)C(C)C)cc1 (mixture of isomers) | 2000 M⁻¹ s⁻¹ |  | < 50 M⁻¹ s⁻¹ |  |  | < 50 M⁻¹ s⁻¹ |  | 4200 M⁻¹ s⁻¹ |  |  |  | 
11 | CC(C)C(NC(=O)[C@@H]1CCCN1C(=O)[C@@H](NC(=O)OC(C)(C)C)C(C)C)P(=O)(Oc1ccccc1)Oc1ccccc1 (mixture of isomers) | 22800 M⁻¹ s⁻¹ |  | < 50 M⁻¹ s⁻¹ |  |  | < 50 M⁻¹ s⁻¹ |  | 46100 M⁻¹ s⁻¹ |  |  |  | 2
12 | CC(C)CC(NC(=O)[C@@H]1CCCN1C(=O)[C@@H](NC(=O)OC(C)(C)C)C(C)C)P(=O)(Oc1ccccc1)Oc1ccccc1 (mixture of isomers) | 1300 M⁻¹ s⁻¹ |  | 1900 M⁻¹ s⁻¹ |  |  | < 50 M⁻¹ s⁻¹ |  | 325 M⁻¹ s⁻¹ |  |  |  | 
13 | CSc1ccc(OP(=O)(Oc2ccc(SC)cc2)[C@H](NC(=O)[C@@H]2CCCN2C(=O)[C@@H](NC(=O)OC(C)(C)C)C(C)C)C(C)C)cc1 | < 50 M⁻¹ s⁻¹ |  | < 50 M⁻¹ s⁻¹ |  |  |  |  | 2650 M⁻¹ s⁻¹ |  | < 5% |  | 
14 | CSCC[C@H](NC(=O)OCc1ccccc1)C(=O)N1CCC[C@H]1C(=O)NC(C(C)C)P(=O)(Oc1ccc(SC)cc1)Oc1ccc(SC)cc1 (mixture of isomers) | 6300 M⁻¹ s⁻¹ |  | 3700 M⁻¹ s⁻¹ |  |  | < 50 M⁻¹ s⁻¹ |  | 223000 M⁻¹ s⁻¹ |  |  |  | 
15 | CCC(NC(=O)[C@@H]1CCCN1C(=O)[C@@H](NC(=O)OC(C)(C)C)C(C)C)P(=O)(Oc1ccc(SC)cc1)Oc1ccc(SC)cc1 (mixture of isomers) | 60100 M⁻¹ s⁻¹ |  | 365 M⁻¹ s⁻¹ |  |  | 460 M⁻¹ s⁻¹ |  | 165000 M⁻¹ s⁻¹ |  |  |  | 
16 | CSc1ccc(OP(=O)(Oc2ccc(SC)cc2)C(C)NC(=O)[C@@H]2CCCN2C(=O)[C@@H](NC(=O)OC(C)(C)C)C(C)C)cc1 (mixture of isomers) | 11400 M⁻¹ s⁻¹ |  | < 50 M⁻¹ s⁻¹ |  |  | < 50 M⁻¹ s⁻¹ |  | 3500 M⁻¹ s⁻¹ |  |  |  | 

Row | Compound | Ratio [1] | half-life [2] | Ratio [3] | solubility [4] | solubility [5] | Ratio [6] | half-life [7] | Ratio [8] | Ratio (Homo sapiens) | inhibition [6] | inhibition [3] | Ratio [9]
17 | CSc1ccc(OP(=O)(Oc2ccc(SC)cc2)C(NC(=O)[C@@H]2CCCN2C(=O)[C@H](COC(C)(C)C)NC(=O)OCc2ccccc2)C(C)C)cc1 (mixture of isomers) | 4300 M⁻¹ s⁻¹ |  | 500 M⁻¹ s⁻¹ |  |  | < 50 M⁻¹ s⁻¹ |  | 162000 M⁻¹ s⁻¹ |  |  |  | 
18 | CSc1ccc(OP(=O)(Oc2ccc(SC)cc2)C(NC(=O)[C@@H]2CCCN2C(=O)[C@H](CC(C)C)NC(=O)OCc2ccccc2)C(C)C)cc1 (mixture of isomers) | 1000 M⁻¹ s⁻¹ |  | 800 M⁻¹ s⁻¹ |  |  |  |  | 86200 M⁻¹ s⁻¹ |  | < 5% |  | 
19 | CSc1ccc(OP(=O)(Oc2ccc(SC)cc2)[C@H](NC(=O)[C@@H]2CCCN2C(=O)[C@@H](NC(=O)Cn2cc(C)c(=O)n(CC(=O)O)c2=O)C(C)C)C(C)C)cc1 | 300 M⁻¹ s⁻¹ |  | < 50 M⁻¹ s⁻¹ |  |  |  |  | 4100 M⁻¹ s⁻¹ |  | < 5% |  | 
20 | CCCCC(NC(=O)[C@@H]1CCCN1C(=O)[C@@H](NC(=O)OC(C)(C)C)C(C)C)P(=O)(Oc1ccccc1)Oc1ccccc1 (mixture of isomers) | 1700 M⁻¹ s⁻¹ |  | 400 M⁻¹ s⁻¹ |  |  | < 50 M⁻¹ s⁻¹ |  | 650 M⁻¹ s⁻¹ |  |  |  | 
21 | CSc1ccc(OP(=O)(Oc2ccc(SC)cc2)[C@@H](NC(=O)[C@@H]2CCCN2C(=O)[C@@H](NC(=O)Cn2ccc(=O)n(CC(=O)O)c2=O)C(C)C)C(C)C)cc1 | 309000 M⁻¹ s⁻¹ |  | 40200 M⁻¹ s⁻¹ |  |  | 235 M⁻¹ s⁻¹ |  | 1.08e+06 M⁻¹ s⁻¹ | 27 |  |  | 3.5
22 | COc1ccc(OP(=O)(Oc2ccc(OC)cc2)C(NC(=O)[C@@H]2CCCN2C(=O)[C@@H](NC(=O)OC(C)(C)C)C(C)C)C(C)C)cc1 (mixture of isomers) | 19500 M⁻¹ s⁻¹ |  | < 50 M⁻¹ s⁻¹ |  |  | < 50 M⁻¹ s⁻¹ |  | 42700 M⁻¹ s⁻¹ |  |  |  | 
23 | CC(C)c1ccc(OP(=O)(Oc2ccc(C(C)C)cc2)C(C)NC(=O)[C@@H]2CCCN2C(=O)[C@@H](NC(=O)OC(C)(C)C)C(C)C)cc1 (mixture of isomers) | 300 M⁻¹ s⁻¹ |  | < 50 M⁻¹ s⁻¹ |  |  |  |  | < 50 M⁻¹ s⁻¹ |  | < 5% |  | 
24 | CCc1ccc(OP(=O)(Oc2ccc(CC)cc2)C(CC)NC(=O)[C@@H]2CCCN2C(=O)[C@@H](NC(=O)OC(C)(C)C)C(C)C)cc1 (mixture of isomers) | 4210 M⁻¹ s⁻¹ |  | < 50 M⁻¹ s⁻¹ |  |  | < 50 M⁻¹ s⁻¹ |  | 1380 M⁻¹ s⁻¹ |  |  |  | 
25 | CSc1ccc(OP(=O)(Oc2ccc(SC)cc2)C(CC(C)C)NC(=O)[C@@H]2CCCN2C(=O)[C@@H](NC(=O)OC(C)(C)C)C(C)C)cc1 (mixture of isomers) | 11200 M⁻¹ s⁻¹ |  | 21900 M⁻¹ s⁻¹ |  |  | 280 M⁻¹ s⁻¹ |  | 4100 M⁻¹ s⁻¹ |  |  |  | 
26 | COc1ccc(C(=O)N[C@H](C(=O)N2CCC[C@H]2C(=O)N[C@@H](C(C)C)P(=O)(Oc2ccc(SC)cc2)Oc2ccc(SC)cc2)C(C)C)cc1 | 6700 M⁻¹ s⁻¹ |  | 100 M⁻¹ s⁻¹ |  |  | < 50 M⁻¹ s⁻¹ |  | 540000 M⁻¹ s⁻¹ |  |  |  | 
27 | CCCC(NC(=O)[C@@H]1CCCN1C(=O)[C@@H](NC(=O)OC(C)(C)C)C(C)C)P(=O)(Oc1ccccc1)Oc1ccccc1 (mixture of isomers) | 10900 M⁻¹ s⁻¹ |  | 140 M⁻¹ s⁻¹ |  |  | < 50 M⁻¹ s⁻¹ |  | 2600 M⁻¹ s⁻¹ |  |  |  | 
28 | CC(C)[C@H](NC(=O)OC(C)(C)C)C(=O)N1CCC[C@H]1C(=O)NC(C)P(=O)(Oc1ccc(C(C)(C)C)cc1)Oc1ccc(C(C)(C)C)cc1 (mixture of isomers) | < 50 M⁻¹ s⁻¹ |  | < 50 M⁻¹ s⁻¹ |  |  |  |  | < 50 M⁻¹ s⁻¹ |  | < 5% |  | 
29 | CSc1ccc(OP(=O)(Oc2ccc(SC)cc2)[C@@H](NC(=O)[C@@H]2CCCN2C(=O)[C@@H](NC(=O)Cn2cc(C)c(=O)n(CC(=O)O)c2=O)C(C)C)C(C)C)cc1 | 243000 M⁻¹ s⁻¹ |  | 44700 M⁻¹ s⁻¹ |  |  | 280 M⁻¹ s⁻¹ |  | 1.76e+06 M⁻¹ s⁻¹ |  |  |  | 
30 | CCC(NC(=O)[C@@H]1CCCN1C(=O)[C@@H](NC(=O)OC(C)(C)C)C(C)C)P(=O)(Oc1ccc(C)c(C)c1)Oc1ccc(C)c(C)c1 (mixture of isomers) | 1250 M⁻¹ s⁻¹ |  | < 50 M⁻¹ s⁻¹ |  |  | < 50 M⁻¹ s⁻¹ |  | 460 M⁻¹ s⁻¹ |  |  |  | 
31 | CCCCC(NC(=O)[C@@H]1CCCN1C(=O)[C@@H](NC(=O)OC(C)(C)C)C(C)C)P(=O)(Oc1ccc(SC)cc1)Oc1ccc(SC)cc1 (mixture of isomers) | 9700 M⁻¹ s⁻¹ |  | 4250 M⁻¹ s⁻¹ |  |  | < 50 M⁻¹ s⁻¹ |  | 8100 M⁻¹ s⁻¹ | 2 |  |  | 

Reference: ChEMBL document CHEMBL2163241, “Human neutrophil elastase phosphonic inhibitors with improved potency of action” (J Med Chem, 2012)
